Only some compounds are listed: those with a hit (about 3.5% of all), similar ones and a draw of the others.
MEKK2 WT-MEK5 = raises or lowers MEK5 binding to wildtype human MEKK2 PB1 domain. Q9Y2U5. bead flow cytometry, Alexa488-MEK5 binding to MEKK2 WT; actives lie on both sides. binding response (% of control), % at 10 µM. 290,000 compounds, 1.1% hits; in the data active = binding response below about 67% or above about 130%
ABCB1 inh = inhibitors of human ABCB1 transporter, ABCG2 counter-screen; P08183; 190,000 compounds, 0.067% hits; CCRF-Adr cells, JC-1 efflux, flow cytometry; inhibition, % at 6.6 µM; in the data active = inhibition above about 40%;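 note: 0% = vehicle and 100% = reference inhibitor; higher value means more JC-1 retained so stronger ABCB1 efflux block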
WT yeast gro inh = growth inhibition of WT yeast, mitochondrial fusion screen; mitochondrial fusion phenotypic screen, WT strain; inhibition, % at 10 µM; 190,000 compounds, 2.1% hits; AID 1362; in the data active = inhibition above about 58%; tested in S. cerevisiae
MEKK3 PB1 HTS = raises or lowers MEK5 binding to the human MEKK3 PB1 domain; AID 1529; bead-based flow cytometry, Alexa488-MEK5 binding to MEKK3; actives lie on both sides; 0 = blocked by unlabeled MEK5, 100 = vehicle; binding response (% of control), % at 10 µM; 290,000 compounds, 1.4% hits; Q99759;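 active = binding response more than 3 SD above or below the average of its plate-row segment, actives on both sides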;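 note: Alexa488 bead fluorescence after subtracting the streptavidin-only scavenger bead signal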
ABCG2 inh = inhibitors of human ABCG2 transporter, ABCB1 counter-screen | Q9UNQ0 | IgMXP3 cells, JC-1 efflux, flow cytometry | inhibition, % at 6.6 µM | 190,000 compounds, 0.1% hits;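 active = inhibition above 80%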;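 note: 0% = DMSO and 100% = nicardipine control wells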
Target sequence (Q9UNQ0 whole entry, looked up): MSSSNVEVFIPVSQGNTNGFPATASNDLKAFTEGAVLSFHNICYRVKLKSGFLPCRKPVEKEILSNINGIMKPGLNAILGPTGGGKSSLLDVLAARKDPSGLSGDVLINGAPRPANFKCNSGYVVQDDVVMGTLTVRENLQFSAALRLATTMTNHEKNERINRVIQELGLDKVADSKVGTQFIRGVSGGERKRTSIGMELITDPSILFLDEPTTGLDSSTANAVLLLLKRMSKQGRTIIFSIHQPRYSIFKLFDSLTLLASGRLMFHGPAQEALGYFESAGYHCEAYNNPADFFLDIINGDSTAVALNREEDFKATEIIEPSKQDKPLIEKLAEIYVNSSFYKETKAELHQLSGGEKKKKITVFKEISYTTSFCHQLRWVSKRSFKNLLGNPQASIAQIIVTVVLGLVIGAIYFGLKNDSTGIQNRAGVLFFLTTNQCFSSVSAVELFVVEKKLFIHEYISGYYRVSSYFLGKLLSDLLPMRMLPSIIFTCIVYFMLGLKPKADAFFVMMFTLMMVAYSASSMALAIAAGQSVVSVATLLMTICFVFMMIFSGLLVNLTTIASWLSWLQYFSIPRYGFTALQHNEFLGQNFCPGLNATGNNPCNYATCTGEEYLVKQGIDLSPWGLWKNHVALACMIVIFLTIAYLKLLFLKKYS
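Times: 10 min at 25 °C | Test system: Two drug-resistant human cell lines, ABCG2 and ABCB1 | Quantity: 3 million cells/mL final, two lines in 1:1 ratio | Signal: Flow cytometry, 530 nm JC-1 signal | Dosing: Compound at 6.6 µM | Controls: Nicardipine and DMSO wells | Reagent: JC-1 as fluorescent efflux pump substrate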
MEKK2mut PB1 HTS = signal of MEK5 binding to mutant human MEKK2 PB1 domain | bead flow cytometry, Alexa488-MEK5 binding to MEKK2 mutant | percent response, % at 10 µM | 290,000 compounds, 0.35% hits | AID 1530; in the data active = percent response above about 24%, passing the limit was not always enough
Numbers without * were called inactive; . = not tested or not shown; [ ] = another dose, or the depositor's remark.

SMILES	MEKK2 WT-MEK5	ABCB1 inh	WT yeast gro inh	MEKK3 PB1 HTS	ABCG2 inh	MEKK2mut PB1 HTS
CC1C(c2ccccc2)N(C)C(c2ccccc2)CC1(O)c1ccccc1 (configuration not stated)	110	0	58*	99	0	2
CCc1n[nH]c(=S)n1/N=C/c1ccc(N(C)c2ccccc2)cc1	90	-3	72*	102	-5	-6
CCN1CCN(CCCN(Cc2ccco2)C(=S)Nc2ccc(Cl)cc2)CC1	104	2	3	101	3	0
Clc1ccc(-c2nnc(-c3ccccc3)c(N3CCSCC3)n2)cc1	93	2	65*	101	13	-2
Cc1cccc(N=C(N2CCOCC2)P(=O)(N2CCOCC2)N2CCOCC2)c1	99	1	9	99	1	2
NNc1nc(-c2ccccc2)cc(-c2ccccc2)n1	86	0	70*	79	1	-6
COc1cccc(NC(=O)Nc2ccc(C(C)(C)C)cc2)c1	125	0	63*	108	2	5
CCn1c(SCC(=O)N2CCN(c3ccccc3F)CC2)nnc1-c1ccoc1C	99	0	2	95	1	-6
CCCC[C@@H]1CNC(=S)N1CCC12CC3CC(CC(C3)C1)C2	93	1	65*	89	2	-6
CCOC(=O)c1c(NC(=O)c2cc(C3CC3)on2)sc2c1CCCC2	.	.	23	.	.	.
Cc1ccc(NC(=O)N2CCCC2C(=O)NCCc2ccccc2)cc1 (configuration not stated)	98	0	-1	100	3	2
Nc1ccc(-c2c3ccc(=O)cc-3oc3cc(O)ccc23)cc1C(=O)O	132	.	.	106	.	27*
Oc1ccccc1C1CC(c2cccs2)=NC(c2ccc(Cl)cc2)N1 (configuration not stated)	98	0	73*	99	2	-6
COc1cccc(C(=O)NC23CC4CC(CC(C4)C2)C3)c1	111	.	.	107	.	2
CCCCCCOC1(c2ccccc2)OC(=O)c2ccccc21 (configuration not stated)	.	1	63*	.	14	.
CCN(c1ccc(OC)cc1)S(=O)(=O)c1csc(C(=O)N2CCCC2)c1	101	.	.	102	.	2
Cc1cccc(-c2cc3nc(-c4ccccc4)cc(=O)n3[nH]2)c1	105	.	.	103	.	7
CSc1ccccc1Nc1ncnc(N)n1	101	.	.	98	.	9
COc1ccc(C(C)NC(=S)NCc2ccc(F)cc2)cc1OC (configuration not stated)	107	.	.	104	.	7
CCCCCCP(=O)(O)c1ccccc1	103	0	61*	102	2	-2
CC1(C)CC(=O)C2=C(C1)N(CC1CCCO1)C(=O)C2(NC(=O)c1cccnc1)C(F)(F)F (configuration not stated)	86	0	-8	85	0	-8
CCOC(=O)c1c(CSC(=N)N)n(-c2ccc(Br)cc2)c2cc(Br)c(OC(C)=O)cc12	143*	1	46	103	6	17
N#CCCN(CCC#N)C(=S)NC1CC2C=CC1C2 (configuration not stated)	93	.	.	85	.	-18
S=C(NCc1ccccc1Cl)Nc1ccccc1Cl	98	1	46	101	18	-1
COc1ccc(S(=O)(=O)Nc2ccccc2C(=O)Nc2nc(-c3ccc(F)cc3)cs2)cc1OC	88	-1	59*	97	-9	-2
SMILES	MEKK2 WT-MEK5	ABCB1 inh	WT yeast gro inh	MEKK3 PB1 HTS	ABCG2 inh	MEKK2mut PB1 HTS
CCCCc1oc2ccccc2c1C(=O)c1cc(I)c(OCCN(CC)CC)c(I)c1	163*	.	98	119	.	51*
O=C1CC(c2ccccc2F)C2=C(COC2=O)N1 (configuration not stated)	103	1	7	103	1	-1
CCOC(=O)C1=NN(c2cccc(C)c2)C2(S1)SC(C(C)=O)=C(C)N2c1ccccc1 (configuration not stated)	93	4	77*	97	9	-7
Cc1ccc(OCc2nc(-c3ccccn3)no2)c(Br)c1	102	0	6	100	2	2
O=c1cc(O)n(Cc2ccc(F)cc2)c(=O)[nH]1	103	.	.	104	.	2
CC(C)C(NC(=O)c1ccc(C(C)(C)C)cc1)C(=O)NC1=NCCS1 (configuration not stated)	96	4	63*	94	15	-2
COc1ccc(C(OCC(O)CNCCc2ccccc2)c2ccc(OC)cc2)cc1 (configuration not stated)	151*	.	.	99	.	6
COc1ccc(CNCCC(c2ccc(F)cc2)c2ccc(OC)cc2)cc1 (configuration not stated)	140*	2	75	100	12	3
Cc1nc(N2CCCCC2C)c2c(C)c(C(=O)Nc3cccc(C(F)(F)F)c3)sc2n1 (configuration not stated)	116	0	68*	102	3	9
CC1CCCCC1NCC#CCOc1ccc(Cl)cc1 (configuration not stated)	116	2	20	104	7	5
Cc1cc(S(=O)(=O)N2CCN(c3ccccc3C)CC2)ccc1F	103	0	61*	104	0	7
COc1ccccc1NC1=C(Cl)C(=O)N(C2CCCCC2)C1=O	.	2	70*	.	23	.
COc1ccc(C2=NN(CN3C(=O)C(=O)c4ccccc43)C(c3cccc([N+](=O)[O-])c3)C2)cc1 (configuration not stated)	88	.	.	92	.	-6
CCOC(=O)c1c(NC(=O)COc2ccccc2C#N)sc2c1CC(C)(C)NC2(C)C	134*	.	.	104	.	16
Cc1ccc(-c2csc3ncnc(SCc4ccc(C(=O)O)cc4)c23)cc1	104	0	59*	108	0	0
CN1/C(=C\C(=S)NC(=O)c2ccccc2Cl)C(C)(C)c2ccccc21	1.0*	0	58	86	1	0
Cc1ccc(S(=O)(=O)C2(C(=O)N3CCCCC3C)CC2)cc1 (configuration not stated)	103	0	10	103	1	6
Cc1nccn1CCCN1C(=O)OC2(CCCCC2)C1(C)O (configuration not stated)	108	2	-4	104	-8	1
O=C(CC1S/C(=N/N=C2CCCCCC2)NC1=O)Nc1ccccc1C(F)(F)F (configuration not stated)	99	.	.	101	.	1
CCOC(=O)c1cc(C(=O)NC(C)c2ccccc2)c(=O)[nH]c1C (configuration not stated)	108	.	.	106	.	13
O=C(c1cccc(Br)c1)c1cn(-c2ccccc2)nc1C(=O)c1ccccc1	.	0	0	.	7	.
N#CC(C#N)=C1C=CC=CN1/C(=C\c1ccccc1Cl)C(=O)c1ccccc1	88	10	67*	86	34	-2

Compound activity as filed in PubChem.
